Data taken from article PMC8546901 (Chembiochem : a European journal of chemical biology, 2021).
Residue numbers refer to the chain shown, from its start.

Tests used:
RGS17-RH [1] = target: T1, RGS17-RH (Homo sapiens, UniProt Q9UGC6); test: Differential scanning fluorimetry; type: binding; conditions: 1 mM fragment, 10 μM RGS17-RH
T1 sequence (Q9UGC6 72-206): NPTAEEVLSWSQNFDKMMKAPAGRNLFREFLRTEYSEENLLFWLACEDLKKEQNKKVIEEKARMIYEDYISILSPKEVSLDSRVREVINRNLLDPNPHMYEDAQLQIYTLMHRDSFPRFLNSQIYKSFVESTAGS
Method in brief: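 10 μM RGS17-RH was incubated 30 min at ambient temperature with 1 mM fragment or DMSO control. 2X Sypro Orange was then added, and fluorescence was recorded from 20 to 80 °C. Tm was calculated from the melt curves. Mean of n=3 ± S.E.M.; one-way ANOVA with multiple comparisons.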

RGS4-RH = target: T2, RGS4-RH (Homo sapiens, UniProt P49798); test: 1H-15N HSQC NMR binding to RGS4-RH; conditions: 1H-15N HSQC with RGS4-RH
T2 sequence (P49798 51-179): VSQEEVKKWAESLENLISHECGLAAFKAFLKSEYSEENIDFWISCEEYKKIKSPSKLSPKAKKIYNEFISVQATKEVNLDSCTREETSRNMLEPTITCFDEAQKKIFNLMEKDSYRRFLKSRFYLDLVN
Method in brief: (§1)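 ¹⁵N-labelled RH domains (wild-type RGS4, or RGS17 with the C117S point mutation) were expressed in E. coli BL21-CodonPlus(DE3)-RIPL in M9 medium with 1 g/L ¹⁵NH₄Cl. The His₆ tag was removed with TEV protease, and protein was purified by Ni-IMAC and size exclusion. ¹H-¹⁵N HSQC spectra were recorded with fragment at 1 mM in 1% DMSO and overlaid on 1% DMSO control spectra.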

[2] = target: T3, RGS17-RH GAP activity towards Gαi1 (R178M, A326S) (Homo sapiens, UniProt Q9UGC6); test: Malachite green GAP activity assay; type: biochemical; conditions: 1 mM fragment, 4.5 μM RGS17-RH
T3 sequence (Q9UGC6 72-206): T1 sequence (Q9UGC6 72-206)
Method in brief: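 Free phosphate from GTP hydrolysis was detected colorimetrically with malachite green. Final concentrations were 300 μM GTP, 4.5 μM tag-free RGS17-RH and 1 mM fragment. Mean of n=3 independent experiments ± SEM.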

RGS17-RH [3] = target: T1, RGS17-RH; test: 1H-15N HSQC NMR fragment titration, chemical shift perturbation KD; type: binding; conditions: calculated from KD and number of heavy atoms
Method in brief: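 100 μM ¹⁵N-RGS17-RH was titrated with fragment from 100 μM up to its solubility limit (generally 2–10 mM) in phosphate buffer, pH 7.6, and ¹H-¹⁵N HSQC spectra were recorded. CSP was taken as the distance between control and treated peak centres. Per-residue KD came from a quadratic binding fit and was averaged over residues. LE = (−2.3039·R·T/HA)·log(KD).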

RGS17-RH C117S = target: T4, RGS17-RH C117S (Homo sapiens, UniProt Q9UGC6, C117S); test: 1H-15N HSQC NMR binding to RGS17-RH C117S mutant; conditions: 1H-15N HSQC with RGS17-RH C117S mutant
T4 sequence (Q9UGC6 72-206 C117S): T1 sequence (Q9UGC6 72-206) with C46S
Method in brief: as §1

RGS17-RH [4] = target: T1, RGS17-RH; test: DACM cysteine labeling of RGS17-RH after pre-incubation; type: biochemical; conditions: 10-fold molar excess compound (20 μM) over 2 μM RGS17-RH, 30 min pre-incubation
Method in brief: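 RGS17-RH, or buffer alone, was pre-incubated 30 min at ambient temperature with compound (final 2 μM protein, 20 μM compound; NEM as comparator). The buffer was 20 mM K₂HPO₄, 100 mM NaCl, 2 mM NaN₃, pH 7.6. DACM was then added, and fluorescence (ex 385/em 440 nm) was read for 1,000 s. Slopes were normalised to no-protein (0%) and protein without compound (100%). Mean of n=3 ± S.D.; one-way ANOVA.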

SMILES | RGS4 Binding (RGS4-RH) | L.E. (ligand efficiency) (RGS17-RH [3]) | RGS C117S Binding (RGS17-RH C117S) | effect on melting temperature of RGS17-RH (in words) (RGS17-RH [1]) | other results
Oc1ccc(Sc2ccc(O)cc2)cc1 [Fragment 4] | Yes | 0.31 | Yes | melting temperature could not be accurately determined | inhibition of RGS17-RH GAP activity ([2]; 300 μM GTP): ~20%
CSc1cc(-c2ccc(F)cc2)[nH]n1 [Fragment 5] |  | 0.23 |  |  | RGS4 Binding (RGS4-RH; listed as 5): No; RGS4 Binding (RGS4-RH; listed as fragment 5): did not bind; RGS C117S Binding (RGS17-RH C117S; listed as 5): No; RGS C117S Binding (RGS17-RH C117S; listed as fragment 5): did not bind
OCCCCn1cnc2cc(Cl)c(Cl)cc21 [Fragment 6] | Yes | 0.25 | Yes | not statistically significant | inhibition of RGS17-RH GAP activity (in words) ([2]; one-way ANOVA): lack of appreciable RGS17-RH GAP inhibition
OCCCCCOc1ccc(Cl)cc1 [Fragment 7] | Yes | 0.25 | Yes |  | 
CCN1C(=O)C=CC1=O [N-ethyl maleimide (NEM), N-ethyl maleimide, reference compound] |  |  |  |  | DACM labeling of RGS17-RH after pre-incubation (RGS17-RH [4]): decreased DACM labeling
